# Screens deposited in PubChem by several laboratories.
# This excerpt belongs to a sample that is enriched for hits.
# WNV NS2B-NS3 inh: inhibitors of WNV NS2B-NS3 protease, primary screen, biochemical, fluorogenic substrate; Genome polyprotein (West Nile virus), P06935; fluorogenic substrate Ex360/Em465; hits give low values; z-score (no concentration beside the values); hit rate 0.18% among 65,000; in the data active means z-score below about -3
# Target sequence (P06935 1371-1501 limits assumed): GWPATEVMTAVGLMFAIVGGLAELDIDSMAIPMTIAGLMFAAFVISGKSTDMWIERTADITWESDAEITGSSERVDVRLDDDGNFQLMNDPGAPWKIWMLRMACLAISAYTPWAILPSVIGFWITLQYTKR
# Target sequence (P06935 1502-1679 limits assumed): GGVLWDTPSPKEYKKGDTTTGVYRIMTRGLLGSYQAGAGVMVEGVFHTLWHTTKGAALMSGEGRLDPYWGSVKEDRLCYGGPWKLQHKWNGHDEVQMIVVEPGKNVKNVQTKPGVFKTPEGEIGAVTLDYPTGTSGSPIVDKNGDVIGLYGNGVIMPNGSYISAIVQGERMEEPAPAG
# hDAT+cocaine: changed hDAT dopamine uptake under cocaine IC80, either direction, primary screen, cocaine antagonist project, cell-based, LLC-PK1 hDAT, [14C]-dopamine uptake, MLSMR. LLC-PK1 hDAT cells, [14C]-dopamine uptake with cocaine IC80; actives deviate in either direction. hit rate 1.3% among 110,000. B-score at 10 µM;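 active means Z score or B-score, a plate-position-corrected score, falls beyond the plate's 99.7% confidence bounds, in either direction; inactive means both scores lie inside the 99.7% bounds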;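 further: scored against the spread of the other compound wells on the same plate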
# AP complement: alternative complement pathway inhibitors, primary screen, biochemical, ELISA, human serum, orthogonally pooled compounds; LPS-coated ELISA, C3 deposition; tested in compound mixtures; hit rate 0.08% among 62,000; inhibition, % at 5 µM;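 active means inhibition above 30% in each of the two pooled mixtures holding the compound, so the lower value exceeds 30%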;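 further: 0% = serum in Mg-EGTA without compound and 100% = EDTA serum blank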
#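 Test system: human serum alternative complement pathway, C3 deposition on LPS-coated wells; also added: Plate-bound LPS; doses: 5 µM per compound in ten-compound mixtures; schedule: 1 h at 37 °C; detection: Anti-C3 ELISA, OD 450 nm; evaluation: percent inhibition of C3 deposition onto LPS; repeats: two pool placements per compound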
# D1 allo mod: D1 CRE-luciferase signal change, two-sided – cell-based, HEK293 D1, dopamine EC30, D1 allosteric modulator project, primary screen | AID 641, 2007 | hit rate 5.9% among 58,000 | D(1A) dopamine receptor (Homo sapiens), P21728 | B-score at 10 µM | dopamine EC30 potentiation; actives deviate in either direction;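 active means luminescence count or its row- and column-corrected plate score outside the 99.7% band of the plate's sample wells, on either side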
# Active calls of the source: *; . = no result given.
SMILES,WNV NS2B-NS3 inh,hDAT+cocaine,AP complement,D1 allo mod
CN1C(=S)SC(/[N+]([O-])=C/c2cccnc2)C1(C)C (stereo unspecified),0.0029,-1,26,-6*
Cc1nc2ccccc2c2c1C(=O)N(C1CCCCCCC1)C2=O,.,-1,.,.
COc1cccc(N2CCN(c3ncnc4c3cnn4-c3ccc(C)cc3C)CC2)c1,1.7,1.1,14,-7.4*
O=C(NCc1nc2ccccc2[nH]1)C1=C[C@@H](c2ccc(Br)cc2)C[C@@H](OCCCCO)O1,.,0.21,.,.
Cc1nnc(NC(=O)c2cccc(NC(=O)C(C)C)c2)s1,.,-7*,.,.
COc1ccccc1NC(C)=O,.,0.86,-7,.
Cc1ccc(CN2C(=O)CCC2C(=O)NCc2cccnc2)cc1 (stereo unspecified),.,-1.3,.,.
Cc1oc(-c2cccc(Cl)c2)nc1CN1CCCC(C(=O)NCCCN2CCOCC2)C1 (stereo unspecified),0.69,.,-1,0.77
CCCC(=O)Nc1ccc(NC(=O)C23CC4CC(CC(C4)C2)C3)cn1,-4.8*,-0.76,7,0.32
O=[N+]([O-])c1cc([N+](=O)[O-])c(N2CCCCCC2)cc1NCCO,.,-0.77,.,.
CCC(=O)Nc1cccc(NC(=S)NC(=O)c2ccccc2Cl)c1,.,2.7*,.,.
Nc1ccc(C2CCCc3nonc32)c2nonc12 (stereo unspecified),0.44,-0.066,-4,-2.8*
CSc1cccc(NS(=O)(=O)c2ccc(F)cc2)c1,0.0051,-0.97,34*,.
O=C(CSc1nnc2n(C3CCCC3)c(=O)c3ccccc3n12)N1CCCCCC1,-1.2,2.2,-2,0.83
Cc1ccc(Cl)cc1N1CCN(C(=O)CCC(=O)O)CC1,-0.54,-3*,3,0.0025
CCC(CC)NC(=O)Cc1ccccc1[N+](=O)[O-],.,0.052,.,.
CC(NC(=O)COc1cc(=O)n(C)c2ccccc12)c1ccc2c(c1)OCCO2 (stereo unspecified),0.63,1.7*,10,0.18
CN(C)C(=C(C#N)C#N)N1CCN(c2ccc(Cl)c(Cl)c2)CC1,.,0.47,.,.
O=c1c2ccccc2c(C=NCCc2ccccc2)c(O)n1Cc1ccccc1,.,0.45,.,.
CCCCNC(=O)c1c(CSc2ccccc2)noc1C(=O)NCc1ccccc1,.,-0.47,.,.
CCn1cc(C(=O)NCC2CCCO2)c(=O)c2cc(S(=O)(=O)N3CCC(C)CC3)ccc21 (stereo unspecified),0.01,0.84,15,-4.8*
CCOC(=O)c1c(N2C(=O)C3CC(C)=C(C)CC3C2=O)sc(C)c1C (stereo unspecified),.,0.084,.,.
c1csc(C2=Nn3c(nnc3-c3ccncc3)SC2)c1,.,-0.028,.,.
COc1cc2nc(N(C)CCCNC(=O)C3CCCO3)nc(N)c2cc1OC (stereo unspecified),.,-0.048,.,.
COC(=O)c1sccc1NC(=O)c1c(C)noc1C,2.3,-0.24,-4,1.3
SMILES,WNV NS2B-NS3 inh,hDAT+cocaine,AP complement,D1 allo mod
O=C(Nc1ccc(F)cc1F)c1cc2ncc(Br)cn2n1,0.88,-0.85,5,0.0047
Cc1ccc(C(=O)CC(=O)c2cccc(F)c2)c(O)c1,.,0.061,.,.
O=c1cc(CN2CCN(Cc3ccccc3)CC2)c2cc(Cl)ccc2o1,-0.22,-0.53,22,-4.2*
Cc1ccc(CNC(=O)c2ccc(Cl)cc2[N+](=O)[O-])cc1,.,-1.2,.,.
Cc1sc(NC(=O)c2ccco2)c(C(c2cccnc2)N2CCN(c3ccc(F)cc3)CC2)c1C (stereo unspecified),-0.74,-1.6,12,-3*
CCn1c(COc2ccc(C)cc2)nnc1SCC(=O)C(C)(C)C,-0.79,-0.81,2,-2.1
Cc1cc(C)c2nc(N3CCC(C(=O)N4CCN(c5ncccn5)CC4)CC3)sc2c1,0.24,-0.06,14,2.3
CCCCCCOC(=O)C(C#N)c1nc2ccccc2nc1N1CCOCC1 (stereo unspecified),-0.3,0.0091,2,0.24
COCCCNc1oc(COc2ccc(Cl)cc2Cl)nc1C#N,-0.67,2.2*,-2,0.46
COCCN(C(=O)Cc1cccs1)C(C(=O)NCc1ccc(OC)cc1)c1ccccc1 (stereo unspecified),.,1.3,.,.
CC(=O)Nc1ccc(S(=O)(=O)NC2=NCN(CCOC(=O)c3ccccc3)CN2)cc1,-0.57,-0.0031,6,-5.2*
C=CCSc1nc(-c2ccccc2)c2cc(Cl)ccc2n1,.,-1.6*,.,.
COc1ccc(C(=O)Nn2c(SCC(=O)NCc3ccco3)nc3ccccc3c2=O)cc1,-0.9,0.54,-1,-9.3*
CCn1nc(NC(=O)c2ccncc2)c2cc3cc(C)ccc3nc21,-1.1,2.2*,-1,.
Cc1ccc(-c2nc3cc(C)ccc3o2)cc1,-0.6,-1.5,10,-2.7
O=C(Nc1ccc(Cl)cc1)N1CCN(c2ccc3nnc(-c4ccc(F)cc4)n3n2)CC1,0.16,2.8*,10,0.56
CC1CCN(Cc2csc(N)n2)CC1,.,-0.55,.,.
c1ccc2c(c1)OCC(c1nnc3sc(-c4ccc5c(c4)OCO5)nn13)O2 (stereo unspecified),0.5,-8.6*,7,0.75
CCOc1ccc(OCC)c(NC(=O)CN2CCC(NC(=O)c3cccc(F)c3)CC2)c1,0.09,3.3*,-2,-1.2
COc1cccc(C(=O)N(Cc2ccc(N(C)C)cc2)C2CCS(=O)(=O)C2)c1 (stereo unspecified),0.17,2.6*,4,0.063
COc1ccc2c(=O)c(-c3nc(C)cs3)coc2c1,-0.19,0.027,.,-5.9*
O=C(Nc1ccc2c(c1)OCCO2)NC1CCCCC1,-0.31,-0.38,7,-3.1*
O=c1cc(-c2ccccc2)[nH]c2nc3ccccc3n12,-0.65,0.27,-1,-6.5*
O=C(COc1ccc(Cl)cc1Cl)Nc1ccccn1,0.11,0.0032,0,-4.5*
Cc1ccc([N+](=O)[O-])cc1NC(=O)c1ccc(-c2ccccc2)cc1,.,-0.87,.,.
CCCn1c(CN(Cc2ccccc2)Cc2ccccc2)nc2c1c(=O)n(C)c(=O)n2C,-0.75,-2.2,21,-0.016
Cc1cccc(NC(=O)COc2nsnc2N2CCOCC2)c1,2.1,0.41,6,.
COc1ccc(C2=Nn3c(nnc3-c3ccccn3)SC2)cc1OC,1.1,-0.25,.,.
CCc1ccccc1NC(=O)CSc1nc(-c2ccccc2)nn1C(=O)c1cccc([N+](=O)[O-])c1,.,5.4*,.,.
C#CCNC(=O)C1=C[C@H](C(C)(C)C)C[C@H](OCCCCO)O1,.,0.4,.,.
